Source: ChEMBL document CHEMBL1955742, “Synthesis and SAR studies of phenanthroindolizidine and phenanthroquinolizidine alkaloids as potent anti-tumor agents” (2012)

Columns and labels:
Format in all cases: functional
HL-60 [1] = experiment: Antiproliferative activity against human HL60 cells after 72 hrs by SRB assay
Method in brief: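 HL60 human promyelocytic leukemia cells were seeded and grown for 24 h, then given compounds and cultured for another 72 h. Read-out was SRB, per the table footnote. GI50 was obtained by the Logit method from three or more independent experiments.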

A549 [2] = experiment: Antiproliferative activity against human A549 cells after 72 hrs by MTT assay
Method in brief: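 A549 human lung adenocarcinoma epithelial cells were seeded and grown for 24 h, then exposed to compounds for a further 72 h. Proliferation was read by MTT, as assigned in the table footnote. GI50 was calculated by the Logit method from at least three independent experiments.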

HL-60 [3] = experiment: Antiproliferative activity against human HL60 cells at 10^-8 mol/L after 72 hrs by SRB assay; conditions: HL-60, 72 h
HL-60 [4] = experiment: Antiproliferative activity against human HL60 cells at 10^-7 mol/L after 72 hrs by SRB assay; conditions: HL-60, 72 h
HL-60 [5] = experiment: Antiproliferative activity against human HL60 cells at 10^-6 mol/L after 72 hrs by SRB assay; conditions: HL-60, 72 h
A549 [6] = experiment: Antiproliferative activity against human A549 cells at 10^-6 mol/L after 72 hrs by MTT assay; conditions: A549, 72 h
A549 [7] = experiment: Antiproliferative activity against human A549 cells at 10^-8 mol/L after 72 hrs by MTT assay; conditions: A549, 72 h
A549 [8] = experiment: Antiproliferative activity against human A549 cells at 10^-7 mol/L after 72 hrs by MTT assay; conditions: A549, 72 h

Row | GI50 (HL-60 [1]; Homo sapiens, HL-60, 72 h) [µM] | GI50 (A549 [2]; Homo sapiens, A549, 72 h) [µM] | SMILES | other results
1 | 1.6 | 0.4 | COc1ccc2c3c(c4cc(OC)c(OC)cc4c2c1)[C@H](N)[C@@H]1CCCN1C3 | –
2 | 1.2 | 1.5 | COc1ccc2c3c(c4cc(OC)c(OC)cc4c2c1)CN1CCC[C@H]1[C@H]3NC(C)=O | –
3 | > 10 | > 10 | COc1ccc2c3c(c4cc(OC)c(OC)cc4c2c1)CN1CCC[C@H]1[C@H]3NC(=O)C(C)(C)C | –
4 | 0.5 | 0.9 | COc1ccc2c3c(c4cc(OC)c(OC)cc4c2c1)CN1CCCC[C@@H]1C3 | –
5 | 0.06 | 0.09 | COc1ccc2c3c(c4cc(OC)c(OC)cc4c2c1)CN1CCC[C@H]1C3 | –
6 | 0.04 | 1 | COc1ccc2c3c(c4cc(OC)c(OC)cc4c2c1)[C@H](O)[C@@H]1CCCCN1C3 | –
7 | 0.3 | 0.4 | COc1cc2c3c(c4cc(OC)c(OC)cc4c2cc1OC)[C@H](O)[C@@H]1CCCCN1C3 | –
8 | 0.2 | 0.3 | COc1ccc2c3c(c4cc(OC)c(OC)cc4c2c1)C[C@@H]1CCCN1C3 [HYPOESTESTATIN 1] | –
9 | 0.05 | 0.1 | COc1ccc2c3c(c4cc(OC)c(OC)cc4c2c1)CN1CCC[C@H]1[C@H]3N | –
10 | 0.3 | 0.7 | COc1ccc2c3c(c4cc(OC)c(OC)cc4c2c1)CN1CCC[C@@H]1C3 | –
11 | < 0.001 | 0.02 | COc1ccc2c3c(c4cc(OC)c(OC)cc4c2c1)[C@@H](O)[C@H]1CCCCN1C3 | –
12 | > 10 | > 10 | COc1ccc2c3c(c4cc(OC)c(OC)cc4c2c1)[C@H](NC(=O)C(C)(C)C)[C@@H]1CCCN1C3 | –
13 | 0.05 | 0.05 | COc1ccc2c3c(c4cc(OC)c(OC)cc4c2c1)[C@H](NC(C)=O)[C@@H]1CCCN1C3 | –
14 | < 0.001 | 0.01 | COc1ccc2c3c(c4cc(OC)c(OC)cc4c2c1)C[C@H]1CCCN1C3 [(-)-ANTOFINE] | –
15 | 0.3 | 1.1 | COc1cc2c3c(c4cc(OC)c(OC)cc4c2cc1OC)[C@H](N)[C@@H]1CCCN1C3 | –
16 | < 0.001 | 0.06 | COc1cc2c3c(c4cc(OC)c(OC)cc4c2cc1OC)CN1CCCC[C@H]1C3 | –
17 | < 0.001 | 0.4 | COc1ccc2c3c(c4cc(OC)c(OC)cc4c2c1)CN1CCCC[C@H]1[C@H]3O | –
18 | < 0.001 | < 0.001 | COc1cc2c3c(c4cc(OC)c(OC)cc4c2cc1OC)CN1CCCC[C@@H]1C3 | –
19 | 0.3 | 3.7 | COc1ccc2c3c(c4cc(OC)c(OC)cc4c2c1)CN1CCC[C@@H]1[C@@H]3O | –
20 | < 0.001 | 0.3 | COc1ccc2c3c(c4cc(OC)c(OC)cc4c2c1)CN1CCCC[C@@H]1[C@@H]3O | –
21 | < 0.001 | 0.03 | COc1ccc2c3c(c4cc(OC)c(OC)cc4c2c1)CN1CCC[C@H]1[C@H]3O | –
22 | 0.6 | 0.7 | COc1ccc2c3c(c4cc(OC)c(OC)cc4c2c1)CN1CCCC[C@H]1C3 | –

The remaining lines, values behind:

Row | SMILES | GI50 (HL-60 [1]; Homo sapiens, HL-60, 72 h) [µM] | GI50 (A549 [2]; Homo sapiens, A549, 72 h) [µM] | other results
23 | COc1cc2c3c(c4cc(OC)c(OC)cc4c2cc1OC)[C@@H](O)[C@H]1CCCCN1C3 | < 0.001 | 0.07 | –
24 | COc1cc2c3c(c4cc5c(cc4c2cc1OC)OCO5)CC1CCCN1C3 (racemic) | – | – | inhibition at 0.01 µM (HL-60 [3]): 11.7%; inhibition at 0.1 µM (HL-60 [4]): 9.4%; inhibition at 1 µM (HL-60 [5]): 62.9%; inhibition at 1 µM (A549 [6]): 70.3%; inhibition at 0.01 µM (A549 [7]): 15.9%; inhibition at 0.1 µM (A549 [8]): 22.4%
25 | COc1cc2c3c(c4cc5c(cc4c2cc1OC)OCO5)CN1CCCC1C3 (racemic) | – | – | inhibition at 0.01 µM (HL-60 [3]): 14.8%; inhibition at 0.1 µM (HL-60 [4]): 56.4%; inhibition at 1 µM (HL-60 [5]): 88.4%; inhibition at 1 µM (A549 [6]): 80.9%; inhibition at 0.01 µM (A549 [7]): 16.9%; inhibition at 0.1 µM (A549 [8]): 51.6%
26 | COc1cc2c3c(c4cc(OC)c(OC)cc4c2cc1OC)[C@H](NC(C)=O)[C@@H]1CCCN1C3 | > 10 | > 10 | –
27 | COc1cc2c3c(c4cc(OC)c(OC)cc4c2cc1OC)[C@@H](O)[C@@H]1CCCN1C3 | – | – | inhibition at 0.01 µM (HL-60 [3]): 3.9%; inhibition at 0.1 µM (HL-60 [4]): 8.2%; inhibition at 1 µM (HL-60 [5]): 49.8%; inhibition at 1 µM (A549 [6]): 50%; inhibition at 0.01 µM (A549 [7]): 5.2%; inhibition at 0.1 µM (A549 [8]): 8.2%
28 | COc1ccc2c3c(c4cc(OC)c(OC)cc4c2c1)[C@H](O)[C@@H]1CCCN1C3 | > 10 | > 10 | –
29 | COc1cc2c3c(c4cc(OC)c(OC)cc4c2cc1OC)[C@H](NC(=O)C(C)(C)C)[C@@H]1CCCN1C3 | > 10 | > 10 | –
30 | COc1cc2c3c(c4cc(OC)c(OC)cc4c2cc1OC)[C@H](O)[C@H]1CCCN1C3 | – | – | inhibition at 0.01 µM (HL-60 [3]): 12.1%; inhibition at 0.1 µM (HL-60 [4]): 16.1%; inhibition at 1 µM (HL-60 [5]): 27%; inhibition at 1 µM (A549 [6]): 17.9%; inhibition at 0.01 µM (A549 [7]): 5%; inhibition at 0.1 µM (A549 [8]): 5.6%
31 | c1c2c(cc3c1c1c(c4cc5c(cc43)OCCO5)CN3CCCC3C1)OCCO2 (racemic) | – | – | inhibition at 0.01 µM (HL-60 [3]): 0%; inhibition at 0.1 µM (HL-60 [4]): 8.2%; inhibition at 1 µM (HL-60 [5]): 11.2%; inhibition at 1 µM (A549 [6]): 38.6%; inhibition at 0.01 µM (A549 [7]): 8.7%; inhibition at 0.1 µM (A549 [8]): 6.3%
32 | COc1cc2c3c(c4cc(OC)c(OC)cc4c2cc1OC)CN1CCC[C@@H]1C3 [TYLOPHORINE] | 0.1 | 0.5 | –
33 | COc1cc2c3c(c4cc(OC)c(OC)cc4c2cc1OC)CN1CCC[C@H]1C3 [(S)-TYLOPHORINE] | 0.01 | 0.7 | –
34 | COc1ccc2c3c(c4cc(OC)c(OC)cc4c2c1)C[C@@H]1CCCCN1C3 | – | – | GI50 (HL-60 [1]): < 0.001 µM; GI50 (A549 [2]): < 0.001 µM
35 | COc1ccc2c3c(c4cc(OC)c(OC)cc4c2c1)[C@@H](O)[C@H]1CCCN1C3 | > 10 | > 10 | –
36 | c1c2c(cc3c1c1c(c4cc5c(cc43)OCO5)CN3CCCC3C1)OCO2 (racemic) | – | – | inhibition at 0.01 µM (HL-60 [3]): 10.4%; inhibition at 0.1 µM (HL-60 [4]): 8.3%; inhibition at 1 µM (HL-60 [5]): 13.6%; inhibition at 1 µM (A549 [6]): 40.8%; inhibition at 0.01 µM (A549 [7]): 5.7%; inhibition at 0.1 µM (A549 [8]): 5.2%
37 | COc1ccc2c3c(c4cc(OC)c(OC)cc4c2c1)C[C@H]1CCCCN1C3 [CRYPTOPLEURINE] | < 0.001 | < 0.001 | –
